Assay [1] concerns the target T1, Histamine H3 receptor (Homo sapiens, UniProt Q9Y5N1). Nature of the assay: Displacement of [3H]UR-P1294 from human H3R receptor expressed in HEK293 cells by radioligand competition binding assay. The format is cell-based.
Assay [2] addresses T1, Histamine H3 receptor. Nature of the assay: Binding affinity in Nluc-hH3R assessed in HEK293 cells by NanoBRET binding assay. The format is cell-based. The essentials:
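Saturation NanoBRET binding of the fluorescent ligand at live HEK293 cells stably expressing NLuc-hH3R; acceptor/donor BRET ratio; pKd from saturation isotherm; three independent experiments, each in duplicate.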
A general note: In BRET a luciferase serves as donor, and the signal depends on an acceptor being close.

Assay [3] has as its target T1, Histamine H3 receptor. Nature of the assay: Binding affinity in Nluc-hH3R assessed in HEK293T cells by NanoBRET binding assay. The format is cell-based.
Assay [4] addresses T1, Histamine H3 receptor. The assay can be described thus: Binding affinity to human H3R expressed in HEK293 cells by flow cytometric analysis. It is filed as cell-based. For orientation: Flow cytometry measures light scatter and fluorescence of single cells or particles in a stream.
Assay [5] deals with T1, Histamine H3 receptor. Nature of the assay: Binding affinity in Nluc-hH3R assessed as association time constant receptor saturated after 15 mins by NanoBRET binding assay.
For assay [6], the target named is T1, Histamine H3 receptor. Nature of the assay: Binding affinity in Nluc-hH3R assessed as dissociation time constant by NanoBRET binding assay.
Assay [7] addresses T1, Histamine H3 receptor. Nature of the assay: Binding affinity in Nluc-hH3R assessed as association rate constant by NanoBRET binding assay.
For another assay, the target named is Histamine H1 receptor (Homo sapiens, UniProt P35367). Nature of the assay: Displacement of [3H]mepyramine from human H1R receptor expressed in HEK293 cells by radioligand competition binding assay. The format is cell-based. (In general: Displacement assays read how much labelled ligand stays bound in the presence of the test substance.)
Sequence of Histamine H1 receptor (P35367 whole entry): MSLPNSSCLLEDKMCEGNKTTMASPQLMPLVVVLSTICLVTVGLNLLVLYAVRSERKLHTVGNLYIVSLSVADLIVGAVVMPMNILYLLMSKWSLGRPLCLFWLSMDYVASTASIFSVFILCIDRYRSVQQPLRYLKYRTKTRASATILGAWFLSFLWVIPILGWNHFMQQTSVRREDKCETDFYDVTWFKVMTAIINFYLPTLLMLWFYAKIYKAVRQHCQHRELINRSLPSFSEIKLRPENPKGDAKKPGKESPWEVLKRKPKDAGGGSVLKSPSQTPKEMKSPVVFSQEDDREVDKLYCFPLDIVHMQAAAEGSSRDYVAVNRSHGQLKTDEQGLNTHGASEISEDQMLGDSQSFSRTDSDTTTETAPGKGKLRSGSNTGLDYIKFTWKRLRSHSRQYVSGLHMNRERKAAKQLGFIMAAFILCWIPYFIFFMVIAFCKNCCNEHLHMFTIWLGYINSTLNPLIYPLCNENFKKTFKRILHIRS
A further assay concerns the target Histamine H2 receptor (Homo sapiens, UniProt P25021). Nature of the assay: Displacement of [3H]UR-DE25 from human H2R receptor expressed in HEK293 cells by radioligand competition binding assay. The format is cell-based.
The target of another assay is Histamine H4 receptor (Homo sapiens, UniProt Q9H3N8). The assay can be described thus: Displacement of [3H]histamine from human H4R receptor expressed in HEK293 cells by radioligand competition binding assay. The format is cell-based.
Sequence of Histamine H4 receptor (Q9H3N8 whole entry): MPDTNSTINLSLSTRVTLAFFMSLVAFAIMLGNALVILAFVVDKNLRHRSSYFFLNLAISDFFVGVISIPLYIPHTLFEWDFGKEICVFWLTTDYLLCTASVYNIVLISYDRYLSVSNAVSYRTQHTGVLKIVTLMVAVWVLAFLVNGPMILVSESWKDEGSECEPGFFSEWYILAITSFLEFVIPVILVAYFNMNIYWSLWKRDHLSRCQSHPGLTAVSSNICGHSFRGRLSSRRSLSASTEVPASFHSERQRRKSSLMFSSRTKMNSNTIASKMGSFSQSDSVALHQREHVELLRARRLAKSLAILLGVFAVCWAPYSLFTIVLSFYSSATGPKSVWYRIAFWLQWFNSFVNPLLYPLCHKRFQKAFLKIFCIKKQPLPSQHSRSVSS
Assay [8] deals with T1, Histamine H3 receptor. The assay can be described thus: Inhibition of human H3R expressed in HEK293-A cells assessed as inhibition of imetit-induced Gi2 activation by BRET assay. The format is cell-based.
In assay [9] the target is T1, Histamine H3 receptor. Nature of the assay: Binding affinity in human H3 receptor expressed in HEK293 cells by confocal microscopy. The format is cell-based.
Assay [10] has as its target T1, Histamine H3 receptor. Nature of the assay: Binding affinity in human H3R assessed as association time constant by confocal microscopy.
The target in assay [11] is T1, Histamine H3 receptor. The assay can be described thus: Binding affinity in human H3R as assessed as dissociation time constant using confocal microscopy relative to control.
Assay [12] has as its target T1, Histamine H3 receptor. The assay can be described thus: Binding affinity in human H3R assessed as association rate constant using confocal microscopy.
For assay [13], the species on record is Homo sapiens. The assay can be described thus: Selectivity ratio of Ki for human H1 receptor to Ki for human H3 receptor.
The species entered for assay [14] is Homo sapiens. The assay can be described thus: Selectivity ratio of Ki for human H2 receptor to Ki for human H3 receptor.
The species named for assay [15] is Homo sapiens. Nature of the assay: Selectivity ratio of Ki for human H4 receptor to Ki for human H3 receptor.
Assay [16] has as its target T1, Histamine H3 receptor. The assay can be described thus: Binding affinity to human H3 receptor assessed as labeling efficiency by measuring dual color acquisition at 3 nM by microscopy based TIRF assay.

This note sets out measurements from ChEMBL document CHEMBL5053495, “A Versatile Sub-Nanomolar Fluorescent Ligand Enables NanoBRET Binding Studies and Single-Molecule Microscopy at the Histamine H3 Receptor” (J Med Chem, 2021).

T1 sequence (Q9Y5N1 whole entry): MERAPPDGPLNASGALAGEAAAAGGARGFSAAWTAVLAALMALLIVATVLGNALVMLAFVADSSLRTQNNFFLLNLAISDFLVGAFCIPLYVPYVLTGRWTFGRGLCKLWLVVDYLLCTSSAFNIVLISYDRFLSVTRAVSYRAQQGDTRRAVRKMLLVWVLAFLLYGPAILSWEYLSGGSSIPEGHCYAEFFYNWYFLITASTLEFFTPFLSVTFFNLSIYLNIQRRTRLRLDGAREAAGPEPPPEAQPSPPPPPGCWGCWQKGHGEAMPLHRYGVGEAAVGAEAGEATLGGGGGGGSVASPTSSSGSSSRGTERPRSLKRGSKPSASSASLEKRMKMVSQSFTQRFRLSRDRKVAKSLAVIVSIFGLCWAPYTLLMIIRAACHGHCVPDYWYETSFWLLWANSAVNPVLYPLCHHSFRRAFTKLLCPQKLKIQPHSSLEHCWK
Sequence of Histamine H2 receptor (P25021 whole entry): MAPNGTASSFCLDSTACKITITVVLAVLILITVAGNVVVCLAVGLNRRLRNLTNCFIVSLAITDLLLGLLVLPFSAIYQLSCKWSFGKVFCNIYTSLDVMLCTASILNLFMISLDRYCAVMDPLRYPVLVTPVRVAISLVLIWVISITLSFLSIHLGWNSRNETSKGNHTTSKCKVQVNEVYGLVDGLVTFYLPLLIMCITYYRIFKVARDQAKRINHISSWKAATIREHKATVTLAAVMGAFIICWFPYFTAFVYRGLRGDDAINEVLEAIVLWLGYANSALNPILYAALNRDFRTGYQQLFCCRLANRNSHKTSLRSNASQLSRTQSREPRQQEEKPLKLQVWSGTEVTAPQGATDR

Regarding `CCOC(=O)C1CCN(Cc2ccc(OCCCN3CCCCC3)cc2)CC1`, the affinity at Histamine H3 receptor [1], expressed as Ki, was 0.275 nM.
On to `N=C(N)SCCc1cnc[nH]1` [IMETIT], for which the Ki on Histamine H3 receptor [2] was 12.6 nM; on Histamine H3 receptor [3], 5.01 nM.
In the case of `CCN1CCN(C(=O)c2ccc(-c3nc4ccccc4s3)s2)CC1`, the Ki on Histamine H3 receptor [2] and at Histamine H3 receptor [3] was 19.5 nM in each case.
For the compound `CN(C)c1ccc2c(-c3ccc(C(=O)NCCOCCOCCOCCNC(=O)C4CCN(Cc5ccc(OCCCN6CCCCC6)cc5)CC4)cc3C(=O)[O-])c3ccc(=[N+](C)C)cc-3oc2c1`, the Kd was determined as 0.195 nM at Histamine H3 receptor [4] and 0.158 nM on Histamine H3 receptor [2]. Also, the TIME came out at 0.0328 h at Histamine H3 receptor [5], 0.107 h on Histamine H3 receptor [6], 0.008 h at Histamine H3 receptor [10] and 0.0583 h at Histamine H3 receptor [11]. The Activity at Histamine H3 receptor [7] stood at 0.71 min⁻¹ nM⁻¹; on Histamine H3 receptor [9] it was 2.13 min⁻¹; at Histamine H3 receptor [12], 0.37 min⁻¹ nM⁻¹; on Histamine H3 receptor [16] it was 96.1%. Also, the inhibition constant (Ki) is above 100000 nM on Histamine H1 receptor, above 100000 nM on Histamine H2 receptor, 0.302 nM at Histamine H3 receptor [1] and above 100000 nM on Histamine H4 receptor. Besides, at Histamine H3 receptor [8], the negative logarithm of the Kb (pKb) is 9.04. The Ratio Ki in the assay filed under Homo sapiens [13], in the assay listed under Homo sapiens [14] and in the assay listed under Homo sapiens [15] was above 100000 each time.
Compound `O=C(O)C1CCN(Cc2ccc(OCCCN3CCCCC3)cc2)CC1` had a Ki at Histamine H3 receptor [1] of 1.58 nM.
On the same count and under the same terms, next, `NCCOCCOCCOCCNC(=O)C1CCN(Cc2ccc(OCCCN3CCCCC3)cc2)CC1`: 0.398 nM.

Broadly, the Ki is a dissociation constant, usually derived from enzyme kinetics or from competition with a known ligand. A low value points to higher affinity. Broadly, the Kd is the free concentration of one partner at which half of the binding sites on the other are occupied at equilibrium, for simple one-to-one binding. Read a low Kd as tighter binding. The term pKb denotes −log10 of the Kb, conventionally taken in molar units.
